{"data": "Assay results pooled from the literature", "target": "Ephrin type-A receptor 2 (EPHA2, Homo sapiens, UniProt P29317)", "note": "Protocols differ between the studies behind these lines."}
{"Structure (SMILES)": "CC(C)(O)[C@H]1CC[C@H](Nc2ccc3ncc(-c4cccc(C(F)(F)F)c4)n3n2)CC1", "read-out": "enzyme activity", "mode": "inhibitor", "concentration": "1 µM", "quantity": "remaining activity", "result": "93.9%"}
{"Structure (SMILES)": "FC(F)c1nc2ccccc2n1-c1nc(N2CCOCC2)nc(N2CCOCC2)n1", "read-out": "enzyme activity", "mode": "inhibitor", "concentration": "10 µM", "quantity": "remaining activity", "result": "106%"}
{"Structure (SMILES)": "CCN(CC)CCNC(=O)c1c(C)[nH]c(/C=C2\\C(=O)Nc3ccc(F)cc32)c1C", "read-out": "enzyme activity", "mode": "inhibitor", "concentration": "10 µM", "quantity": "inhibition", "result": "52%"}
{"Structure (SMILES)": "COc1cc(/C=C/C(=O)CC(=O)/C=C/c2ccc(O)c(OC)c2)ccc1O", "read-out": "enzyme activity", "mode": "inhibitor", "concentration": "1 µM", "quantity": "activity vs control", "result": "104%"}
{"Structure (SMILES)": "C[C@@H]1CCN(C(=O)CC#N)C[C@@H]1N(C)c1ncnc2[nH]ccc12", "read-out": "cell-free assay", "concentration": "0.5 µM", "quantity": "remaining signal", "result": "95.8%"}
{"Structure (SMILES)": "Cc1ccc(C(=O)Nc2ccc(CN3CCN(C)CC3)c(C(F)(F)F)c2)cc1C#Cc1cnc2cccnn12", "read-out": "cell-free assay", "concentration": "23.5 nM", "quantity": "remaining signal", "result": "8.9%"}
{"Structure (SMILES)": "O=C(Nc1cnn(-c2csc(C(=O)NC3COC3)c2)c1)Nc1c(F)cccc1Cl", "read-out": "enzyme activity", "mode": "inhibitor", "concentration": "5 µM", "quantity": "remaining activity", "result": "97.9%"}
{"Structure (SMILES)": "CC/C(=N\\NC(=O)NCc1cccc(O)c1)c1ccc(O)c(C)c1O", "read-out": "enzyme activity", "mode": "inhibitor", "concentration": "0.1 µM", "quantity": "inhibition", "result": "3.9%"}
{"Structure (SMILES)": "O=C(N1CCS(=O)(=O)CC1)N1C[C@H](c2ccc(OC(F)(F)F)cc2)C[C@H](c2nc(C3CC3)no2)C1", "read-out": "cell-free assay", "technique": "competition with immobilised ligand", "concentration": "1 µM", "quantity": "remaining binding", "result": "100%"}
{"Structure (SMILES)": "N#CCCc1ccc2c(c1)-c1[nH]c3ccc([N+](=O)[O-])cc3c1CC(=O)N2", "read-out": "cell-free assay", "concentration": "0.5 µM", "quantity": "remaining signal", "result": "93.6%"}
{"Structure (SMILES)": "Cc1nccc(COC(=O)N2C[C@@H]3[C@@H](CNC(=O)c4ccc5[nH]nnc5c4)[C@@H]3C2)n1", "read-out": "cell-free assay", "technique": "competition with immobilised ligand", "concentration": "1 µM", "quantity": "remaining binding", "result": "92%"}
{"Structure (SMILES)": "CC(C)(C)c1nc(-c2cccc(NS(=O)(=O)c3c(F)cccc3F)c2F)c(-c2ccnc(N)n2)s1", "read-out": "enzyme activity", "mode": "inhibitor", "technique": "radiometric", "concentration": "1 µM", "quantity": "remaining activity", "result": "133%"}
{"Structure (SMILES)": "CNCc1ccccc1-c1csc([C@H](C)Nc2nc(C)nc3cc(OC)c(OC)cc23)c1", "read-out": "cell-free assay", "technique": "competition with immobilised ligand", "concentration": "1 µM", "quantity": "remaining binding", "result": "80%"}
{"Structure (SMILES)": "COc1cc(Nc2cnc(C#N)c(O[C@H](C)CN(C)C)n2)ncc1-c1cnn(C)c1", "read-out": "enzyme activity", "mode": "inhibitor", "technique": "radiometric", "concentration": "10 µM", "quantity": "remaining activity", "result": "24%"}
{"Structure (SMILES)": "COc1ccc2c(c1)O[C@@H](c1ccc(OC)c(OC)c1)C[C@H]2NC(=O)C1(c2ccc3c(c2)OC(F)(F)O3)CC1", "read-out": "cell-free assay", "technique": "competition with immobilised ligand", "concentration": "1 µM", "quantity": "remaining binding", "result": "95%"}
{"Structure (SMILES)": "O=C1NC(=O)c2cc(Nc3ccc(F)cc3)c(Nc3ccc(F)cc3)cc21", "read-out": "cell-free assay", "concentration": "0.5 µM", "quantity": "remaining signal", "result": "94.3%"}
{"Structure (SMILES)": "CCCOc1ccc(OC)c(F)c1C(=O)c1ccc(C(=O)N[C@@H]2CNC[C@H]2NC(=O)c2ccc3[nH]ncc3c2)cc1", "read-out": "enzyme activity", "mode": "inhibitor", "concentration": "10 µM", "quantity": "remaining activity", "result": "69%"}
{"Structure (SMILES)": "CN(c1ncccc1CNc1nc(Nc2ccc3c(c2)CC(=O)N3)ncc1C(F)(F)F)S(C)(=O)=O", "read-out": "enzyme activity", "mode": "inhibitor", "concentration": "1 µM", "quantity": "inhibition", "result": "29.7%"}
{"Structure (SMILES)": "COc1cc2ncnc(Nc3ccc(Oc4ccccc4)cc3C)c2cc1OC", "read-out": "enzyme activity", "mode": "inhibitor", "concentration": "1 µM", "quantity": "inhibition", "result": "2%"}
{"Structure (SMILES)": "O=C(Nc1cnc(Oc2ccc(F)cc2)nc1)N1CCc2ncccc2[C@@H]1c1ccc(F)cc1", "read-out": "cell-free assay", "technique": "competition with immobilised ligand", "concentration": "1 µM", "quantity": "remaining binding", "result": "99%"}
{"Structure (SMILES)": "Nc1nc(NC2CCCCC2)sc1C(=O)c1ccccc1", "read-out": "enzyme activity", "mode": "inhibitor", "concentration": "10 µM", "quantity": "remaining activity", "result": "110%"}
{"Structure (SMILES)": "O=C1NC(c2ccccn2)Sc2ccccc21 (stereo not drawn)", "read-out": "cell-free assay", "technique": "competition with immobilised ligand", "concentration": "1 µM", "quantity": "remaining binding", "result": "100%"}
{"Structure (SMILES)": "Cc1sc(C(=O)NC2COC2)cc1-n1cc(NC(=O)Nc2c(F)cccc2Cl)cn1", "read-out": "enzyme activity", "mode": "inhibitor", "concentration": "10 µM", "quantity": "remaining activity", "result": "102%"}
{"Structure (SMILES)": "O=C(CSc1nc2nccnc2c(=O)n1CCc1ccccc1)Nc1nccs1", "read-out": "enzyme activity", "mode": "inhibitor", "concentration": "10 µM", "quantity": "inhibition", "result": "8%"}
{"Structure (SMILES)": "COc1ccc2c(O[C@@H]3C[C@H]4C(=O)N[C@]5(C(=O)O)CC5/C=C\\CCCCC[C@H](NC(=O)OC5CCCC5)C(=O)N4C3)cc(-c3csc(NC(=O)C(C)C)n3)nc2c1C (stereo partly drawn)", "read-out": "cell-free assay", "technique": "competition with immobilised ligand", "concentration": "1 µM", "quantity": "remaining binding", "result": "80%"}
{"Structure (SMILES)": "Nc1ncnc2occ(-c3ccc(NC(=O)Nc4cc(C(F)(F)F)ccc4F)cc3)c12", "read-out": "cell-free assay", "concentration": "20 µM", "quantity": "remaining signal", "result": "0%"}
{"Structure (SMILES)": "CNC(=O)c1cc(Oc2ccc(NC(=O)Nc3ccc(Cl)c(C(F)(F)F)c3)cc2)ccn1", "read-out": "enzyme activity", "mode": "inhibitor", "concentration": "0.3 µM", "quantity": "inhibition", "result": "23%"}
{"Structure (SMILES)": "CCN(CC)c1ccc(C2=NNC(=O)CC2C)cc1[N+](=O)[O-] (stereo not drawn)", "read-out": "enzyme activity", "mode": "inhibitor", "concentration": "10 µM", "quantity": "remaining activity", "result": "97%"}
{"Structure (SMILES)": "Cc1ccc(Nc2nccc(N(C)c3ccc4c(C)n(C)nc4c3)n2)cc1S(N)(=O)=O", "read-out": "enzyme activity", "mode": "inhibitor", "concentration": "0.3 µM", "quantity": "inhibition", "result": "-2%"}
{"Structure (SMILES)": "CN(c1ccnc(CNc2nc(Nc3ccc4c(c3)CC(=O)N4)ncc2C(F)(F)F)n1)S(C)(=O)=O", "read-out": "cell-free assay", "technique": "competition with immobilised ligand", "concentration": "1 µM", "quantity": "remaining binding", "result": "80%"}
